According to ChEMBL document CHEMBL1153507, “Synthesis, DNA intercalation and 3D QSAR analysis of cis-2,4,5-trisubstituted-1,3-dithiolanes as a novel class of antitumor agents” (2009):
Active and inactive are the calls of the source. The rule behind the calls is not given here.

What was measured:
Calf thymus DNA [1] = assay: Binding affinity to calf thymus DNA by circular diachromic assay; assay type: nucleic-acid assay; conditions: Bos taurus
Calf thymus DNA [2] = assay: Binding affinity to calf thymus DNA by spectroscopy; assay type: nucleic-acid assay; conditions: Bos taurus
How it was run: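 UV-vis titration of calf thymus DNA (10 µM final) in PBS, pH 7.4. Compound from a 10 mM PBS stock was added in sequential aliquots to final 4–40 µM, and spectra were recorded after each addition. Compounds were transparent at 200–360 nm.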

Calf thymus DNA [3] = assay: Binding affinity to calf thymus DNA assessed as hyperchromic effect by UV-vis spectrophotometry; conditions: Bos taurus
CCRF S-180 [4] = assay: Antitumor activity against mouse S180 cells implanted in ICR mouse assessed as tumor weight at 44.64 umol/kg/day, ip administered for 7 consecutive days after 24 hrs of tumor implantation measured after 24 hrs post dose; assay type: functional
How it was run: (§1)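 Male ICR mice aged 10–12 weeks, housed at 21 °C on a natural light cycle, carried S180 tumors. 24 h after implantation they were randomized into groups of 10. Daily ip dosing in 0.2 ml normal saline for 7 days: test agents 44.64 µmol/kg/day, cytarabine 89.28 µmol/kg/day, saline as negative control. Mice were killed 24 h after the last dose and tumors weighed. Inhibition = (control − treated)/control tumor weight. Mean ± SD.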

CCRF S-180 [5] = assay: Antitumor activity against mouse S180 cells xenografted in ip dosed ICR mouse assessed as inhibition of tumor weight administered for 7 consecutive days after 24 of hrs tumor implantation measured after 24 hrs post dose; assay type: functional, organism-based; how it was run: as §1
CCRF S-180 [6] = assay: Antitumor activity against mouse S180 cells implanted in ICR mouse assessed as tumor weight at 89.28 umol/kg/day, ip administered for 7 consecutive days after 24 hrs of tumor implantation measured after 24 hrs post dose; assay type: functional; how it was run: as §1

SMILES	Activity (Calf thymus DNA [1])	Activity (Calf thymus DNA [2])	Activity (Calf thymus DNA [3])	Activity (CCRF S-180 [4]) [g]	inhibition (CCRF S-180 [5])	Activity (CCRF S-180 [6]) [g]
CC(C)[C@H](N)C(=O)OC[C@@H]1S[C@H](CC=O)S[C@@H]1COC(=O)[C@@H](N)C(C)C (mixture of isomers)	Active	Active	Active	1.114		
N=C(N)NCCC[C@H](N)C(=O)OC[C@@H]1S[C@H](CC=O)S[C@@H]1COC(=O)[C@@H](N)CCCNC(=N)N	Active	Active	Active	0.778		
CC(C)C[C@H](N)C(=O)OC[C@@H]1S[C@H](CC=O)S[C@@H]1COC(=O)[C@@H](N)CC(C)C	Active	Active	Active	1.296		
CC[C@H](C)[C@H](N)C(=O)OC[C@@H]1S[C@H](CC=O)S[C@@H]1COC(=O)[C@@H](N)[C@@H](C)CC	Active	Active	Active	1.064		
CSCC[C@H](N)C(=O)OC[C@@H]1S[C@H](CC=O)S[C@@H]1COC(=O)[C@@H](N)CCSC	Active	Active	Active	1.139		
N[C@@H](Cc1c[nH]c2ccccc12)C(=O)OC[C@@H]1S[C@H](CC=O)S[C@@H]1COC(=O)[C@@H](N)Cc1c[nH]c2ccccc12	Active	Active	Active	0.954		
O=CC[C@H]1S[C@@H](COC(=O)[C@@H]2CCCN2)[C@@H](COC(=O)[C@@H]2CCCN2)S1	Active	Active	Active	1.446		
N[C@@H](Cc1c[nH]cn1)C(=O)OC[C@@H]1S[C@H](CC=O)S[C@@H]1COC(=O)[C@@H](N)Cc1c[nH]cn1	Active	Active	Active	1.076		
N[C@@H](CCC(=O)O)C(=O)OC[C@@H]1S[C@H](CC=O)S[C@@H]1COC(=O)[C@@H](N)CCC(=O)O	Active	Active	Active	1.051		
N[C@@H](Cc1ccccc1)C(=O)OC[C@@H]1S[C@H](CC=O)S[C@@H]1COC(=O)[C@@H](N)Cc1ccccc1	Active	Active	Active	0.693	Dose-dependent effect	
Nc1ccn([C@@H]2O[C@H](CO)[C@@H](O)[C@@H]2O)c(=O)n1 [CYTARABINE]						0.582
N[C@@H](CO)C(=O)OC[C@@H]1S[C@H](CC=O)S[C@@H]1COC(=O)[C@@H](N)CO	Active	Active	Active	1.493		
NCCCC[C@H](N)C(=O)OC[C@@H]1S[C@H](CC=O)S[C@@H]1COC(=O)[C@@H](N)CCCCN	Active	Active	Active	0.989		
NC(=O)CC[C@H](N)C(=O)OC[C@@H]1S[C@H](CC=O)S[C@@H]1COC(=O)[C@@H](N)CCC(N)=O	Active	Active	Active	1.061		
NC(=O)C[C@H](N)C(=O)OC[C@@H]1S[C@H](CC=O)S[C@@H]1COC(=O)[C@@H](N)CC(N)=O	Active	Active	Active	0.855		
C[C@@H](O)[C@H](N)C(=O)OC[C@@H]1S[C@H](CC=O)S[C@@H]1COC(=O)[C@@H](N)[C@@H](C)O	Active	Active	Active	1.087		
C[C@H](N)C(=O)OC[C@@H]1S[C@H](CC=O)S[C@@H]1COC(=O)[C@H](C)N	Active	Active	Active	1.213		
NCC(=O)OC[C@@H]1S[C@H](CC=O)S[C@@H]1COC(=O)CN	Active	Active	Active	0.723	Dose-dependent effect	
N[C@@H](Cc1ccc(O)cc1)C(=O)OC[C@@H]1S[C@H](CC=O)S[C@@H]1COC(=O)[C@@H](N)Cc1ccc(O)cc1	Active	Active	Active	0.529	Dose-dependent effect	
